Measurements from PMC4984525 (Cancer, 2011).
Entries after “also recorded” stand apart in the source; their conditions may differ.

What was measured:
[1] = test system: relapsed or refractory AML or high-grade myelodysplastic syndromes; test: Clinical efficacy; type: in vivo, human
Summary of the method: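 Open-label, multicentre dose escalation in patients ≥17 y (ECOG 0–2). Test compound given IV over 1 h, on Day 1 (from 2.5 mg/m2) or on Days 1, 3 and 5 (from 0.8 mg/m2/day). Escalation steps were 50%, then 30%. Complete and partial remissions were scored during induction and later cycles; MDS used modified IWG criteria. Hydroxyurea was allowed during days 1–14.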

HT-29 = HT-29 subcutaneous xenograft, mouse; cited from earlier work
HCT-116 = HCT-116 subcutaneous xenograft, mouse; cited from earlier work
multiple myeloma = conditions: cited from earlier work
K562 = K562 subcutaneous xenograft, mouse; cited from earlier work
HCT15 = HCT15 subcutaneous xenograft, mouse; cited from earlier work
[2] = test system: Peripheral blood mononuclear cells (PBMCs); test: Pharmacodynamics: spindle morphology by confocal imaging; type: cell-based, human
tumor cell = conditions: background statement; cited from earlier work
A2780 = A2780 subcutaneous xenograft, mouse; cited from earlier work
[3] = Plasma pharmacokinetics of ARRY-520; type: in vivo, human; conditions: for coefficient of variation (CV) for CL: inter-patient variability; for AUC(0-t) / clearance / Cmax / MRT / Tmax / Vd / half-life: human, plasma, intravenous; for MRT / Tmax / half-life: median (min-max); for Vd: mean (%CV)

CON(C)C(=O)N1N=C(c2cc(F)ccc2F)S[C@@]1(CCCN)c1ccccc1 [ARRY-520]
partial response, % ([1]; 34 patients with efficacy data): 3%
partial response, patients n ([1]; 34 patients with efficacy data): 1
complete remissions ([1]; heavily pretreated relapsed/refractory AML or MDS): did not observe complete remissions
anti-cancer efficacy (HT-29): demonstrated anti-cancer efficacy
anti-cancer efficacy (HCT-116): demonstrated anti-cancer efficacy
activity in xenograft models of multiple myeloma (multiple myeloma): has shown activity
anti-cancer efficacy (K562): demonstrated anti-cancer efficacy
anti-cancer efficacy (HCT15): demonstrated anti-cancer efficacy
Aberrant spindles (with misaligned DNA) in PBMCs ([2]; Cycle 1, Day 5, patients dosed at 1.2 mg/m^2/day (after 3 doses)): observed in some PBMCs; also recorded: Aberrant spindles are observed; also recorded: abnormal spindles were observed
Monopolar spindles in blood mononuclear cells ([2]; DAPI nucleic acid stain and anti-tubulin antibodies): Monopolar spindles were observed
concentrations inducing mitotic arrest and tumor cell death (tumor cell): sub-nanomolar
anti-cancer efficacy (A2780): demonstrated anti-cancer efficacy
coefficient of variation (CV) for CL ([3]; Schedule 1, Cycle 1): 50.7%
coefficient of variation (CV) for CL ([3]; Schedule 1, Cycle 2): 77.1%
time plasma concentrations maintained above 2 ng/mL ([3]; Schedule 1, following a single infusion, postinitiation of infusion, all cohorts): greater than 7 days
time geometric mean plasma concentrations maintained above 2 ng/mL ([3]; Schedule 2, all cohorts): more than 14 days
overall ratio of AUC0–24 on Day 5 compared to Day 1 ([3]; Schedule 2, dosing at 48-hour intervals): 2.23
AUC(0-t) ([3]; 0.8 mg/m^2, AUC0–24, Schedule 2, Cycle 1 Day 1, 0.8 mg/m^2 (N=3), geometric mean (geometric %CV)): 116 ng·h/mL
AUC(0-t) ([3]; 0.8 mg/m^2, AUC0–24, Schedule 2, Cycle 1 Day 5, 0.8 mg/m^2 (N=3), geometric mean (geometric %CV)): 179 ng·h/mL
clearance ([3]; 0.8 mg/m^2, CL, Schedule 2, Cycle 1 Day 1, 0.8 mg/m^2 (N=3), geometric mean (geometric %CV)): 109 mL/min
clearance ([3]; 0.8 mg/m^2, CL, Schedule 2, Cycle 1 Day 5, 0.8 mg/m^2 (N=3), geometric mean (geometric %CV)): 33.8 mL/min
Cmax ([3]; 0.8 mg/m^2, Cmax, Schedule 2, Cycle 1 Day 1, 0.8 mg/m^2 (N=3), geometric mean (geometric %CV)): 19.5 ng/mL
Cmax ([3]; 0.8 mg/m^2, Cmax, Schedule 2, Cycle 1 Day 5, 0.8 mg/m^2 (N=3), geometric mean (geometric %CV)): 25.3 ng/mL
MRT ([3]; 0.8 mg/m^2, MRT, Schedule 2, Cycle 1 Day 5, 0.8 mg/m^2 (N=3)): 130 h
Tmax ([3]; 0.8 mg/m^2, Tmax, Schedule 2, Cycle 1 Day 1, 0.8 mg/m^2 (N=3)): 1 h
Tmax ([3]; 0.8 mg/m^2, Tmax, Schedule 2, Cycle 1 Day 5, 0.8 mg/m^2 (N=3)): 1.08 h
Vd ([3]; 0.8 mg/m^2, Vss, Schedule 2, Cycle 1 Day 1, 0.8 mg/m^2 (N=3)): 295 L
Vd ([3]; 0.8 mg/m^2, Vss, Schedule 2, Cycle 1 Day 5, 0.8 mg/m^2 (N=3)): 193 L
half-life ([3]; 0.8 mg/m^2, t1/2, Schedule 2, Cycle 1 Day 1, 0.8 mg/m^2 (N=3)): 29.8 h
half-life ([3]; 0.8 mg/m^2, t1/2, Schedule 2, Cycle 1 Day 5, 0.8 mg/m^2 (N=3)): 92.5 h
AUC(0-t) ([3]; 1.2 mg/m^2, AUC0–24, Schedule 2, Cycle 1 Day 1, 1.2 mg/m^2 (N=6), geometric mean (geometric %CV)): 133 ng·h/mL
AUC(0-t) ([3]; 1.2 mg/m^2, AUC0–24, Schedule 2, Cycle 1 Day 5, 1.2 mg/m^2 (N=6), geometric mean (geometric %CV)): 320 ng·h/mL
clearance ([3]; 1.2 mg/m^2, CL, Schedule 2, Cycle 1 Day 1, 1.2 mg/m^2 (N=6), geometric mean (geometric %CV)): 130 mL/min
clearance ([3]; 1.2 mg/m^2, CL, Schedule 2, Cycle 1 Day 5, 1.2 mg/m^2 (N=6), geometric mean (geometric %CV)): 15.8 mL/min
Cmax ([3]; 1.2 mg/m^2, Cmax, Schedule 2, Cycle 1 Day 1, 1.2 mg/m^2 (N=6), geometric mean (geometric %CV)): 18.8 ng/mL
Cmax ([3]; 1.2 mg/m^2, Cmax, Schedule 2, Cycle 1 Day 5, 1.2 mg/m^2 (N=6), geometric mean (geometric %CV)): 24.3 ng/mL
MRT ([3]; 1.2 mg/m^2, MRT, Schedule 2, Cycle 1 Day 5, 1.2 mg/m^2 (N=6)): 134 h
Tmax ([3]; 1.2 mg/m^2, Tmax, Schedule 2, Cycle 1 Day 1, 1.2 mg/m^2 (N=6)): 1.09 h
Tmax ([3]; 1.2 mg/m^2, Tmax, Schedule 2, Cycle 1 Day 5, 1.2 mg/m^2 (N=6)): 1 h
Vd ([3]; 1.2 mg/m^2, Vss, Schedule 2, Cycle 1 Day 1, 1.2 mg/m^2 (N=6)): 363 L
Vd ([3]; 1.2 mg/m^2, Vss, Schedule 2, Cycle 1 Day 5, 1.2 mg/m^2 (N=6)): 239 L
half-life ([3]; 1.2 mg/m^2, t1/2, Schedule 2, Cycle 1 Day 1, 1.2 mg/m^2 (N=6)): 25.6 h
half-life ([3]; 1.2 mg/m^2, t1/2, Schedule 2, Cycle 1 Day 5, 1.2 mg/m^2 (N=6)): 94.9 h
AUC(0-t) ([3]; 1.5 mg/m^2, AUC0–24, Schedule 2, Cycle 1 Day 1, 1.5 mg/m^2 (N=6), geometric mean (geometric %CV)): 264 ng·h/mL
AUC(0-t) ([3]; 1.5 mg/m^2, AUC0–24, Schedule 2, Cycle 1 Day 5, 1.5 mg/m^2 (N=6), geometric mean (geometric %CV)): 667 ng·h/mL
clearance ([3]; 1.5 mg/m^2, CL, Schedule 2, Cycle 1 Day 1, 1.5 mg/m^2 (N=6), geometric mean (geometric %CV)): 98.3 mL/min
clearance ([3]; 1.5 mg/m^2, CL, Schedule 2, Cycle 1 Day 5, 1.5 mg/m^2 (N=6), geometric mean (geometric %CV)): 18.5 mL/min
Cmax ([3]; 1.5 mg/m^2, Cmax, Schedule 2, Cycle 1 Day 1, 1.5 mg/m^2 (N=6), geometric mean (geometric %CV)): 57.9 ng/mL
Cmax ([3]; 1.5 mg/m^2, Cmax, Schedule 2, Cycle 1 Day 5, 1.5 mg/m^2 (N=6), geometric mean (geometric %CV)): 134 ng/mL
MRT ([3]; 1.5 mg/m^2, MRT, Schedule 2, Cycle 1 Day 5, 1.5 mg/m^2 (N=6)): 119 h
Tmax ([3]; 1.5 mg/m^2, Tmax, Schedule 2, Cycle 1 Day 1, 1.5 mg/m^2 (N=6)): 1 h
Tmax ([3]; 1.5 mg/m^2, Tmax, Schedule 2, Cycle 1 Day 5, 1.5 mg/m^2 (N=6)): 1.02 h
Vd ([3]; 1.5 mg/m^2, Vss, Schedule 2, Cycle 1 Day 1, 1.5 mg/m^2 (N=6)): 251 L
Vd ([3]; 1.5 mg/m^2, Vss, Schedule 2, Cycle 1 Day 5, 1.5 mg/m^2 (N=6)): 169 L
half-life ([3]; 1.5 mg/m^2, t1/2, Schedule 2, Cycle 1 Day 1, 1.5 mg/m^2 (N=6)): 26.1 h
half-life ([3]; 1.5 mg/m^2, t1/2, Schedule 2, Cycle 1 Day 5, 1.5 mg/m^2 (N=6)): 82.2 h
AUC(0-t) ([3]; 1.8 mg/m^2, AUC0–24, Schedule 2, Cycle 1 Day 1, 1.8 mg/m^2 (N=2), geometric mean): 208 ng·h/mL
AUC(0-t) ([3]; 1.8 mg/m^2, AUC0–24, Schedule 2, Cycle 1 Day 5, 1.8 mg/m^2 (N=2), geometric mean): 608 ng·h/mL
clearance ([3]; 1.8 mg/m^2, CL, Schedule 2, Cycle 1 Day 1, 1.8 mg/m^2 (N=2), geometric mean): 130 mL/min
clearance ([3]; 1.8 mg/m^2, CL, Schedule 2, Cycle 1 Day 5, 1.8 mg/m^2 (N=2), geometric mean): 18.3 mL/min
Cmax ([3]; 1.8 mg/m^2, Cmax, Schedule 2, Cycle 1 Day 1, 1.8 mg/m^2 (N=2), geometric mean): 24.4 ng/mL
Cmax ([3]; 1.8 mg/m^2, Cmax, Schedule 2, Cycle 1 Day 5, 1.8 mg/m^2 (N=2), geometric mean): 53.6 ng/mL
MRT ([3]; 1.8 mg/m^2, MRT, Schedule 2, Cycle 1 Day 5, 1.8 mg/m^2 (N=2)): 114 h
